Experiment [1] can be described thus: HUVEC growth inhibition – cell-based, human, primary screen (AID 575;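 active means viability at or below 30% in both replicate assays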;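 further: 100% = median of untreated cell wells with 0.1% DMSO on each plate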). The conditions noted are these: HUVEC proliferation, CellTiter-Glo luminescence, 72 h; at 10 µM; stronger effect = lower value. In short, it runs like this:
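Test system: primary human umbilical vein endothelial cells; medium: endothelial basal medium with 2% FBS plus growth supplements; dosing: 10 µM compound only; times: 72 h treatment at 37 °C; signal: CTG luminescence; read-out: % viability relative to median vehicle-well signal on each plate; control set: vehicle and MePR control wells; plate: 384-well, collagen-coated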
A general note: ATP-based viability assays read luminescence as a measure of living cells.

The nature of experiment [2]: H69AR cell proliferation blockers – human, duplicate replicates, primary screen (AID 580).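 Further: 100% = mean luminescence of untreated wells and 0% = no signal.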 The conditions noted are these: H69AR lung tumor cells viability, ATP luminescence, 72 h; at 10 µM; stronger effect = lower value.
A short description of experiment [3]: MRP1 drug-resistance reversers in H69AR cells – cell-based, doxorubicin co-treatment, pilot screen (AID 601;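 active means viability loss from added drug above about 55%, and viability with drug at most 40%, in both replicates, limit read from the data, passing the limit was not always enough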). The conditions noted are these: CellTiter-Glo, 72 h, at 10 µM; for differential viability (reversal): stronger effect = higher value.
Experiment [4] is described as follows: yeast transport mutant growth inhibition pilot in 384-well plates, post-Golgi transport modulator project (AID 636; in the data active means inhibition above about 31%). To be noted: absorbance 615 nm, about 18 h, stronger effect = higher value.
Experiment [5] is described as follows: growth suppression of yeast trafficking mutant, preliminary HTS, modulators of trafficking downstream of Golgi apparatus project, 1536-format plate, OD 615 nm (AID 637; in the data active means inhibition above about 30%). To be noted: yeast transport mutant growth, absorbance 615 nm, 18 h; stronger effect = higher value.
[6] abbreviates: H69AR cells + 2 uM doxorubicin, measured here: viability with 2 uM doxorubicin, stronger effect = lower value.
[7] abbreviates: H69AR cells, compound alone cytotoxicity.

Activity calls are given as the source filed them.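 How the source made its calls, unless noted: active means viability at or under a set limit in both replicates, limit being median viability minus 3 SD (cut at about 48% in these data, passing the limit was not always enough); inconclusive means at or under the limit in just one replicate; inactive means at or above the limit in both replicates.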

In the case of `CN1CCN(CC#CCC(O)(c2ccccc2)C2CCCC2)CC1` (stereo unspecified), the viability was 102% (inactive) in experiment [1], 91.7% (inactive) in experiment [2], 90.5% in experiment [3] (setting [6]) and 91.7% in experiment [3] (setting [7]). Besides, the differential viability (reversal) in experiment [3] (H69AR cells + 2 uM doxorubicin) was 1.13% (inactive). The inhibition in experiment [4] is -6.4% (inactive); in experiment [5], -2.38% (inactive).

For the compound `O=C(CCCn1c(=O)c2sccc2n(CC(=O)NCc2ccco2)c1=O)NCc1ccco1`, the viability in experiment [1] was 90.4% (inactive); in experiment [2] it was 100% (inactive); in experiment [3] (setting [6]), 80%; in experiment [3] (setting [7]), 100%. For the same compound, in experiment [3] (H69AR cells + 2 uM doxorubicin), the differential viability (reversal) is 20% (inactive). Moreover, the inhibition in experiment [4] is -2.86% (inactive); in experiment [5], 2.54% (inactive).

As for `CCCCn1c(NC(=O)CC)c(C#N)c2nc3ccccc3nc21`, the viability in experiment [1] was 77.4% (inactive); in experiment [2], 81.9% (inactive); in experiment [3] (setting [6]), 79.8%; in experiment [3] (setting [7]), 81.9%. For the same compound, in experiment [3] (H69AR cells + 2 uM doxorubicin), the differential viability (reversal) is 2.13% (inactive). Moreover, the inhibition in experiment [4] was -6.67% (inactive); in experiment [5] it was -2.38% (inactive).

In the case of `COc1ccc(C(=O)Nc2ccccc2C(=O)NCCN2CCOCC2)cc1`, the viability in experiment [1] is 107% (inactive); in experiment [2], 95.8% (inactive); in experiment [3] (setting [6]), 92.8%; in experiment [3] (setting [7]), 95.8%. Besides, the differential viability (reversal) in experiment [3] (H69AR cells + 2 uM doxorubicin) is 2.99% (inactive). Further, the inhibition in experiment [4] was 0% (inactive); in experiment [5], -4.13% (inactive).

Regarding `COc1ccc(Cl)cc1Nc1nc(NCCO)nc(N2CCCC2)n1`, the viability in experiment [1] is 55.1% (inactive); in experiment [2] it was 89.3% (inactive); in experiment [3] (setting [6]), 99.6%; in experiment [3] (setting [7]), 89.3%. Moreover, in experiment [3] (H69AR cells + 2 uM doxorubicin), the differential viability (reversal) is -10.3% (inactive). Also, the inhibition in experiment [4] is -7.57% (inactive); in experiment [5] it was 8.41% (inactive).

Turning to `CCNc1oc(COc2ccccc2F)nc1C#N`, the viability was 89.8% (inactive) in experiment [1], 100% (inactive) in experiment [2], 77.4% in experiment [3] (setting [6]) and 100% in experiment [3] (setting [7]). Further, in experiment [3] (H69AR cells + 2 uM doxorubicin), the differential viability (reversal) is 22.9% (inactive). Also, the inhibition is -2.6% (inactive) in experiment [4] and 1.43% (inactive) in experiment [5].

In the case of `CCn1c(SCC(=O)Nc2ccc(C(=O)OC)cc2)nnc1-c1cccs1`, the viability in experiment [1] is 109% (inactive); in experiment [2], 92.3% (inactive); in experiment [3] (setting [6]), 86.6%; in experiment [3] (setting [7]), 92.3%. Besides, the differential viability (reversal) in experiment [3] (H69AR cells + 2 uM doxorubicin) is 5.75% (inactive). Further, the inhibition in experiment [4] is -6% (inactive); in experiment [5], 6.98% (inactive).

On to `CN(C)/C=c1\sc2c(C#N)cc(C(=O)c3ccc(Br)cc3)n2c1=O`, for which the viability in experiment [1] was 70% (inactive); in experiment [2], 76.6% (inactive); in experiment [3] (setting [6]), 68%; in experiment [3] (setting [7]), 76.6%. Further, in experiment [3] (H69AR cells + 2 uM doxorubicin), the differential viability (reversal) was 8.66% (inactive). For the same compound, the inhibition is -4.29% (inactive) in experiment [4] and -1.59% (inactive) in experiment [5].

For `COc1cc2c(cc1OC)CN(C(=O)COc1ccc(C#N)cc1)CC2`, the viability was 93% (inactive) in experiment [1], 84.8% (inactive) in experiment [2], 96.8% in experiment [3] (setting [6]) and 84.8% in experiment [3] (setting [7]). Also, the differential viability (reversal) in experiment [3] (H69AR cells + 2 uM doxorubicin) was -12% (inactive). Also, the inhibition in experiment [4] is 0.52% (inactive); in experiment [5], -4.44% (inactive).

As to `O=C1NC(c2ccccc2)(C(F)(F)F)SC2=NCCCN12` (stereo unspecified), the viability is 102% (inactive) in experiment [1], 97.2% (inactive) in experiment [2], 89.6% in experiment [3] (setting [6]) and 97.2% in experiment [3] (setting [7]). For the same compound, the differential viability (reversal) in experiment [3] (H69AR cells + 2 uM doxorubicin) is 7.68% (inactive). Also, the inhibition is 3.82% (inactive) in experiment [4] and -6.98% (inactive) in experiment [5].

With `O=C(NC(NC1CCS(=O)(=O)C1)C(=O)c1cccs1)c1ccccc1` (stereo unspecified), the viability was 106% (inactive) in experiment [1], 106% (inactive) in experiment [2], 98.2% in experiment [3] (setting [6]) and 106% in experiment [3] (setting [7]). Further, the differential viability (reversal) in experiment [3] (H69AR cells + 2 uM doxorubicin) was 7.72% (inactive). Also, the results for the inhibition in experiment [4] and in experiment [5] were -1.17% (inactive) and -3.33% (inactive), respectively.

Take `C=CCn1c(=S)[nH]c2nc3c(cc2c1=O)COC(C)(C)C3`: the viability in experiment [1] is 90% (inactive); in experiment [2] it was 77.8% (inactive); in experiment [3] (setting [6]), 72%; in experiment [3] (setting [7]), 77.8%. Besides, in experiment [3] (H69AR cells + 2 uM doxorubicin), the differential viability (reversal) is 5.84% (inactive). Also, the inhibition in experiment [4] is -5.06% (inactive); in experiment [5], 2.86% (inactive).

For the compound `O=C(NCCN1CCCCC1)c1ccc(=O)oc1`, the viability was 101% (inactive) in experiment [1], 99.2% (inactive) in experiment [2], 89.6% in experiment [3] (setting [6]) and 99.2% in experiment [3] (setting [7]). Moreover, the differential viability (reversal) in experiment [3] (H69AR cells + 2 uM doxorubicin) is 9.61% (inactive). Further, the inhibition is -8.03% (inactive) in experiment [4] and -2.22% (inactive) in experiment [5].

As to `CCOc1ccccc1C(=O)NCCCn1ccnc1`, the viability in experiment [1] was 95.3% (inactive); in experiment [2], 91.9% (inactive); in experiment [3] (setting [6]) it was 87.5%; in experiment [3] (setting [7]), 91.9%. Further, in experiment [3] (H69AR cells + 2 uM doxorubicin), the differential viability (reversal) is 4.38% (inactive). The values for the inhibition in experiment [4] and in experiment [5] were -4.42% (inactive) and 2.7% (inactive), respectively.

For the compound `O=C(COc1ccc(Cl)cc1)Nc1ncccn1`, the viability in experiment [1] is 106% (inactive); in experiment [2], 107% (inactive); in experiment [3] (setting [6]), 92.6%; in experiment [3] (setting [7]), 107%. Moreover, the differential viability (reversal) in experiment [3] (H69AR cells + 2 uM doxorubicin) was 14.6% (inactive). Also, the inhibition was -1.05% (inactive) in experiment [4] and 4.13% (inactive) in experiment [5].

Consider `CC(C)CC(OC(=O)c1cccs1)C(=O)NCc1ccco1` (stereo unspecified), for which the viability in experiment [1] is 103% (inactive); in experiment [2] it was 80.6% (inactive); in experiment [3] (setting [6]), 81%; in experiment [3] (setting [7]), 80.6%. The differential viability (reversal) in experiment [3] (H69AR cells + 2 uM doxorubicin) was -0.4% (inactive). Further, the inhibition is -7.6% (inactive) in experiment [4] and -4.13% (inactive) in experiment [5].

`COc1ccc(C2C(C#N)=C(N)Oc3cc4c(cc32)OCO4)cc1` (stereo unspecified): the viability in experiment [1] is 53.4% (inactive); in experiment [2], 32.8% (active); in experiment [3] (setting [6]), 82.2%; in experiment [3] (setting [7]), 32.8%. Besides, the differential viability (reversal) in experiment [3] (H69AR cells + 2 uM doxorubicin) was -49.4% (inactive). For the same compound, the inhibition in experiment [4] was -5.07% (inactive); in experiment [5], -1.11% (inactive).

As to `Nc1nc(C(=O)N2CCOCC2)nn1S(=O)(=O)c1ccc(Cl)cc1`, the viability in experiment [1] is 99.1% (inactive); in experiment [2] it was 95.2% (inactive); in experiment [3] (setting [6]), 97%; in experiment [3] (setting [7]) it was 95.2%. The differential viability (reversal) in experiment [3] (H69AR cells + 2 uM doxorubicin) was -1.83% (inactive). The results for the inhibition in experiment [4] and in experiment [5] were -1.3% (inactive) and -0.95% (inactive), respectively.

On to `COc1cc(OC)cc(-c2nc(N)n[nH]2)c1`, for which the viability was 97.8% (inactive) in experiment [1], 103% (inactive) in experiment [2], 97.3% in experiment [3] (setting [6]) and 103% in experiment [3] (setting [7]). The differential viability (reversal) in experiment [3] (H69AR cells + 2 uM doxorubicin) was 5.86% (inactive). For the same compound, the inhibition in experiment [4] was -6.4% (inactive); in experiment [5] it was 2.06% (inactive).

As to `COC(=O)Oc1c(Br)c(=O)oc2ccccc12`, the viability is 90.8% (inactive) in experiment [1], 83% (inactive) in experiment [2], 80.1% in experiment [3] (setting [6]) and 83% in experiment [3] (setting [7]). Further, the differential viability (reversal) in experiment [3] (H69AR cells + 2 uM doxorubicin) was 2.87% (inactive). Besides, the inhibition in experiment [4] is -0.4% (inactive); in experiment [5], -4.13% (inactive).

As to `CCOc1ccccc1NC(=O)CCSc1nc2n[nH]c(C)c2c(=N)n1-c1ccccc1Cl`, the viability in experiment [1] is 39.2% (inactive); in experiment [2], 16.9% (active); in experiment [3] (setting [6]), 16.4%; in experiment [3] (setting [7]) it was 16.9%. Moreover, the differential viability (reversal) in experiment [3] (H69AR cells + 2 uM doxorubicin) is 0.49% (inactive). In addition, the inhibition in experiment [4] is -3.03% (inactive); in experiment [5], -3.5% (inactive).

For `CC1CCN(C(=O)c2ccc(C(=O)N3CCC(C)CC3)cc2)CC1`, the viability in experiment [1] is 87.3% (inactive); in experiment [2] it was 101% (inactive); in experiment [3] (setting [6]), 95.4%; in experiment [3] (setting [7]), 101%. Also, the differential viability (reversal) in experiment [3] (H69AR cells + 2 uM doxorubicin) is 5.22% (inactive). For the same compound, the inhibition in experiment [4] is -0.66% (inactive); in experiment [5] it was 0.48% (inactive).

Turning to `CC1(C)NC(=O)N(CN2C(=O)NC(C)(C)C2=O)C1=O`, the viability is 99.6% (inactive) in experiment [1], 102% (inactive) in experiment [2], 90.8% in experiment [3] (setting [6]) and 102% in experiment [3] (setting [7]). Further, the differential viability (reversal) in experiment [3] (H69AR cells + 2 uM doxorubicin) is 11.1% (inactive). Moreover, the values for the inhibition in experiment [4] and in experiment [5] were -3.33% (inactive) and -1.11% (inactive), respectively.

One may read the viability as a read-out of living cells in per cent, often relative to untreated cells. By inhibition is commonly meant the change of the read-out against control, counted positive when it falls.

(Values after PubChem BioAssay.)
